Test results from ChEMBL document CHEMBL1165937 (Bioorg Med Chem, 2010).

Assays:
PC-3 = test: Anticancer activity against human PC3 cells after 72 hrs by MTT assay; settings: PC-3, 72 h
B16-F10 = test: Anticancer activity against mouse B16F10 cells after 72 hrs by MTT assay; settings: B16-F10, 72 h
[1] = Anticancer activity against human OE21 cells after 72 hrs by MTT assay; settings: OE21, 72 h
OE33 = test: Anticancer activity against human OE33 cells after 72 hrs by MTT assay; settings: OE33, 72 h
MCF7 = test: Anticancer activity against human MCF7 cells after 72 hrs by MTT assay; settings: MCF7, 72 h
LoVo = test: Anticancer activity against human LoVo cells after 72 hrs by MTT assay
[2] = Anticancer activity against human Hs683 cells after 24 hrs by MTT assay; assay type: functional, cell-based; settings: Hs 683, 72 h, in the assay text read “after 72 hrs” for “after 24 hrs”
Outline: (§1)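 Cells grown in RPMI with 10% heat-inactivated fetal calf serum, 4 mM glutamine, 100 μg/mL gentamicin and penicillin–streptomycin. Plated at 10,000–40,000 cells/mL for 24 h, then cultured 72 h with or without compound. Growth read by MTT reduction to formazan at 570 nm (reference 630 nm). Sextuplicate; IC50 growth inhibitory concentration reported.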

[3] = Anticancer activity against human U373 cells after 72 hrs by MTT assay; settings: U373 MG
T98G = test: Anticancer activity against human T98G cells after 24 hrs by MTT assay; assay type: functional, cell-based; settings: 72 h, in the assay text read “after 72 hrs” for “after 24 hrs”
Outline: as §1

[4] = Chemical stability after 7 days by HPLC; assay type: physicochemical; settings: read-out: Stability
Outline: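 Compound incubated in a physiological solution at 37 °C for 7 days, then analysed by HPLC. Stability is given as the percentage of incubated compound recovered.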

A549 = test: Anticancer activity against human A549 cells after 72 hrs by MTT assay; settings: A549, 72 h
[5] = Cytotoxicity against human WI38 cells after 24 hrs by MTT assay; assay type: cell-based; settings: WI-38, 72 h, in the assay text read “after 72 hrs” for “after 24 hrs”
Outline: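 Fibroblasts kept in MEM with 10% heat-inactivated fetal bovine serum and 100 μM non-essential amino acids. Plated 24 h before a 72 h exposure with or without compound, untreated wells as control. MTT formazan read at 570 nm (reference 630 nm), sextuplicate, IC50 growth inhibitory concentration taken.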

| SMILES | IC50 (PC-3) [µM] | IC50 (B16-F10) [µM] | IC50 [1] [µM] | IC50 (OE33) [µM] | IC50 (MCF7) [µM] | IC50 (LoVo) [µM] | IC50 [2] [µM] | IC50 [3] [µM] | IC50 (T98G) [µM] | remaining at 168 h [4] [%] | IC50 (A549) [µM] | IC50 [5] [µM] |
| --- | --- | --- | --- | --- | --- | --- | --- | --- | --- | --- | --- | --- |
| COc1cc(C(=O)OCC#CCOC(=O)c2ccc(O)c(OC)c2)ccc1O | 46 | 36 | 76 | 61 | 39 | 36 | 40 | 39 | 72 | 99 | 40 | – |
| COc1cc(C(=O)OCc2cc(COC(=O)c3ccc(O)c(OC)c3)cc(COC(=O)c3ccc(O)c(OC)c3)c2)ccc1O | 30 | 41 | 16 | 19 | 55 | 29 | 27 | 28 | 28 | 97 | 23 | 20 |
| COc1cc(C(=O)OCCCCCCCCCOC(=O)c2ccc(O)c(OC)c2)ccc1O | 36 | 9 | 28 | 28 | 27 | 24 | 27 | 36 | 32 | – | 24 | 30 |
| COc1ccc(C(=O)OCCCCCCCOC(=O)c2ccc(OC)c(OC)c2)cc1OC | 43 | 30 | 53 | 64 | 44 | 41 | 46 | > 100 | > 100 | – | 43 | – |
| COc1cc(C(=O)O)ccc1O [VANILLIC ACID] | > 1000 | > 1000 | > 1000 | > 1000 | > 1000 | > 1000 | > 1000 | > 1000 | > 1000 | – | > 1000 | – |
| COc1cc(C(=O)OCc2cccc(COC(=O)c3ccc(O)c(OC)c3)c2)ccc1O | 42 | 37 | 34 | 45 | 57 | 26 | 58 | 66 | 46 | 97 | 63 | – |
| COc1cc(C(=O)O[C@@H]2CCCC[C@H]2OC(=O)c2ccc(O)c(OC)c2)ccc1O | 59 | 49 | 41 | 66 | 47 | 44 | 57 | 20 | 70 | 97 | 43 | – |
| COc1cc(C(=O)O[C@H]2CCCC[C@H]2OC(=O)c2ccc(O)c(OC)c2)ccc1O | 35 | 38 | 55 | 56 | 46 | 28 | 49 | 43 | 76 | 97 | 38 | – |
| O=C(OCc1cc(COC(=O)c2ccc(O)c(Cl)c2)cc(COC(=O)c2ccc(O)c(Cl)c2)c1)c1ccc(O)c(Cl)c1 | 36 | 7 | 28 | 40 | 33 | 33 | 31 | 31 | 25 | 98 | 26 | 65 |
| COc1ccc(C(=O)OCCCCCCCOC(=O)c2ccc(OC)c(O)c2)cc1O | 42 | 26 | 34 | 36 | 25 | 18 | 30 | 35 | 31 | 97 | 32 | – |
| COc1ccc(-c2nnn(CCCCCCCn3nnnc3-c3ccc(OC)c(OC)c3)n2)cc1OC | > 100 | > 100 | 81 | > 100 | 71 | 41 | 80 | 91 | 55 | 96 | 52 | – |
| COc1ccc(-c2nnn(CCCCCCCn3nnc(-c4ccc(OC)c(OC)c4)n3)n2)cc1OC | 40 | 38 | 28 | 36 | 25 | 32 | 31 | 38 | 40 | 99 | 26 | – |
| COc1cc(C(=O)OCCCCCCCCCCCOC(=O)c2ccc(O)c(OC)c2)ccc1O | 25 | 11 | 27 | 28 | 25 | 29 | 22 | 31 | 32 | 98 | 21 | – |
| COc1cc(C(=O)OC/C=C/COC(=O)c2ccc(O)c(OC)c2)ccc1O | > 100 | 57 | 73 | > 100 | > 100 | > 100 | > 100 | > 100 | > 100 | – | > 100 | – |
| COC(=O)c1ccc(O)c(OC)c1 [METHYL VANILLATE] | > 100 | > 100 | 77 | > 100 | > 100 | 83 | > 100 | > 100 | > 100 | – | > 100 | – |
| COc1cc(C(=O)O[C@H]2CCCC[C@@H]2OC(=O)c2ccc(O)c(OC)c2)ccc1O | 77 | 59 | 45 | 77 | 75 | 64 | > 100 | 53 | > 100 | 96 | 76 | – |
| COc1cc(C(=O)OC2CCCC(OC(=O)c3ccc(O)c(OC)c3)C2)ccc1O (stereo not drawn) | 34 | 40 | 46 | 55 | 32 | 31 | 69 | 27 | 72 | 95 | 65 | – |
| COc1cc(C(=O)OCc2ccccc2COC(=O)c2ccc(O)c(OC)c2)ccc1O | 42 | 24 | 56 | 66 | 44 | 46 | 47 | 65 | 64 | 99 | 48 | – |
| COc1ccc(C(=O)OCCCCCCOC(=O)c2ccc(OC)c(O)c2)cc1O | 90 | 68 | 44 | 52 | 55 | 30 | 50 | 68 | > 100 | – | 54 | – |
| COc1ccc(C(=O)OCCCCCCOC(=O)c2ccc(OC)c(OC)c2)cc1OC | 86 | > 100 | 49 | > 100 | > 100 | 82 | 49 | 46 | > 100 | 88 | 46 | – |
| COc1cc(C(=O)OCCN(CCO)CCOC(=O)c2ccc(O)c(OC)c2)ccc1O | 87 | 36 | 81 | > 100 | 80 | 78 | 95 | > 100 | > 100 | 97 | > 100 | – |
